# Assays:
# [1] = target: T1, Quinolone resistance protein NorA (Staphylococcus aureus) (UniProt P0A0J7); experiment: Inhibition of NorA in Staphylococcus aureus 1199 assessed as reduction in ciprofloxacin MIC by microdilution technique
# T1 sequence (whole entry): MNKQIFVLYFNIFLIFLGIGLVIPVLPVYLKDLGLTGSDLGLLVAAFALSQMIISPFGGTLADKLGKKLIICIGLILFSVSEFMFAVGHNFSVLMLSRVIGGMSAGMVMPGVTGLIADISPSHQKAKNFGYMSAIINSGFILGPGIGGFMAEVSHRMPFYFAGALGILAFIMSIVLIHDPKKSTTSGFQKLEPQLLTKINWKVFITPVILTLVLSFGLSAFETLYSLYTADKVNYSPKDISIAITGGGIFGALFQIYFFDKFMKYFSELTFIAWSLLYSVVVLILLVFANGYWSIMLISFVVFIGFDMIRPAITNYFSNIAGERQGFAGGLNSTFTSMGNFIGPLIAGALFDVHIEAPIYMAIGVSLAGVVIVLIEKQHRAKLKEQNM
# Method in brief: (§1)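 Checkerboard combination: fresh scalar dilutions of test compound crossed with ciprofloxacin dilutions. Ciprofloxacin MIC determined by broth microdilution per CLSI guidelines, in duplicate. The result is the fold reduction in ciprofloxacin MIC relative to ciprofloxacin alone, read at the stated test-compound concentration. Reserpine served as reference inhibitor.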
# [2] = target: T1, Quinolone resistance protein NorA (Staphylococcus aureus); experiment: Inhibition of NorA in Staphylococcus aureus 1199B assessed as reduction in ethidium bromide efflux at 50 uM by fluorimetry after 5 mins
# Method in brief: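 S. aureus SA-1199B (NorA overexpressing via promoter up-mutation; GrlA A116E), EtBr-loaded cells. EtBr loss measured fluorometrically over a 5 min time course, in duplicate, as mean total efflux. Percent reduction calculated versus efflux without compound. Test compound at 50 μM; increasing concentrations were also run for dose-response profiles.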
# Staphylococcus aureus [3] = experiment: Antibacterial activity against Staphylococcus aureus K2378 overexpressing NorA by microdilution technique; type: functional
# Method in brief: (§2)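 Intrinsic MIC of each test compound, run alone, by broth microdilution per CLSI guidelines, in duplicate.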
# Staphylococcus aureus [4] = experiment: Antibacterial activity against NorA deficient Staphylococcus aureus K1902 by microdilution technique; type: functional; method in brief: as §2
# Staphylococcus aureus [5] = experiment: Antibacterial activity against Staphylococcus aureus 1199 expressing wild type NorA by microdilution technique
# Staphylococcus aureus [6] = experiment: Antibacterial activity against Staphylococcus aureus 1199B by microdilution technique; type: functional
# Method in brief: (§3)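 MICs run in duplicate by broth microdilution following CLSI guidelines. Ciprofloxacin MICs were also determined with scalar dilutions of freshly prepared test compound solutions in checkerboard combination format. Strain panel: SA-K1902 (norA-), SA-K2378 (norA++), SA-1199 (norA wild-type), SA-1199B (norA++, GrlA A116E) and ATCC 25923 wild-type control.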
# Staphylococcus aureus [7] = experiment: Antibacterial activity against Staphylococcus aureus 1199B overexpressing wild type NorA and GrlA A116E mutant by microdilution technique; type: functional; method in brief: as §2
# Staphylococcus aureus [8] = experiment: Potentiation of ciprofloxacin MIC against wild type Staphylococcus aureus ATCC 25923 at 3.13 ug/ml by microdilution technique; type: functional
# Method in brief: (§4)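 Ciprofloxacin MICs were measured in duplicate by broth microdilution following CLSI guidelines, alone and in checkerboard combination with scalar dilutions of freshly prepared test compound. Potentiation was scored as the reduction in ciprofloxacin MIC. Strains: SA-1199B (NorA overexpressed via promoter up-mutation, plus GrlA A116E) and ATCC 25923 (wild-type control).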
# Staphylococcus aureus [9] = experiment: Antibacterial activity against wild type Staphylococcus aureus ATCC 25923 by microdilution technique; type: functional; method in brief: as §2
# [10] = target: T1, Quinolone resistance protein NorA (Staphylococcus aureus); experiment: Inhibition of NorA in Staphylococcus aureus 1199 assessed as reduction in ciprofloxacin MIC at 0.78 ug/ml by microdilution technique
# Method in brief: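 Checkerboard combination of ciprofloxacin with freshly prepared test compound in S. aureus SA-1199 (norA wild-type). Ciprofloxacin MIC determined in duplicate by CLSI microdilution in the presence of fixed compound concentrations.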
# [11] = target: T1, Quinolone resistance protein NorA (Staphylococcus aureus); experiment: Inhibition of NorA in Staphylococcus aureus 1199B expressing GrlA A116E mutant assessed as reduction in ciprofloxacin MIC at 25 ug/ml by microdilution technique; method in brief: as §4
# [12] = target: T1, Quinolone resistance protein NorA (Staphylococcus aureus); experiment: Inhibition of NorA in Staphylococcus aureus 1199B expressing GrlA A116E mutant assessed as reduction in ciprofloxacin MIC at 12.5 ug/ml by microdilution technique; method in brief: as §1
# Staphylococcus aureus [13] = experiment: Potentiation of ciprofloxacin MIC against NorA deficient Staphylococcus aureus K1902 by microdilution technique; type: functional; method in brief: as §3
# [14] = target: T1, Quinolone resistance protein NorA (Staphylococcus aureus); experiment: Inhibition of NorA in Staphylococcus aureus K2378 assessed as reduction in ciprofloxacin MIC at 3.13 ug/ml by microdilution technique
# Method in brief: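 CLSI broth microdilution checkerboard combining ciprofloxacin with scalar dilutions of freshly prepared test compound, in duplicate, against S. aureus SA-K2378 (NorA-overexpressing; SA-K1902 norA-negative as paired strain). Value is the ciprofloxacin MIC reduction with test compound present at the stated fixed concentration.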
# Staphylococcus aureus [15] = experiment: Potentiation of ciprofloxacin MIC against wild type Staphylococcus aureus ATCC 25923 by microdilution technique; type: functional; method in brief: as §3
# [16] = target: T1, Quinolone resistance protein NorA (Staphylococcus aureus); experiment: Inhibition of NorA in Staphylococcus aureus K2378 assessed as reduction in ciprofloxacin MIC at 12.5 ug/ml by microdilution technique; method in brief: as §1
# [17] = target: T1, Quinolone resistance protein NorA (Staphylococcus aureus); experiment: Inhibition of NorA in Staphylococcus aureus 1199B expressing GrlA A116E mutant assessed as reduction in ciprofloxacin MIC at 1.56 ug/ml by microdilution technique; method in brief: as §1
# [18] = target: T1, Quinolone resistance protein NorA (Staphylococcus aureus); experiment: Inhibition of NorA in Staphylococcus aureus K2378 assessed as reduction in ciprofloxacin MIC at 1.56 ug/ml by microdilution technique; method in brief: as §1
smiles,measurement,setting,value
Cn1cccc1-c1nc2cc(NC(=O)c3ccccc3)ccc2[nH]1,fold change (FC),[1],4
same,inhibition,[2],94.3%
Cc1ccc(S(=O)(=O)Nc2ccc3[nH]c(-c4cccn4C)nc3c2)cc1,MIC,Staphylococcus aureus [3],> 100 µg/mL
same,MIC,Staphylococcus aureus [4],> 100 µg/mL
same,MIC,Staphylococcus aureus [5],> 100 µg/mL
same,MIC,Staphylococcus aureus [6],> 273 µM
same,MIC,Staphylococcus aureus [7],> 100 µg/mL
same,fold change (FC),Staphylococcus aureus [8],8
same,MIC,Staphylococcus aureus [9],> 100 µg/mL
same,fold change (FC),[10],8
same,inhibition,[2],88.2%
C[C@@H](NCc1cccc(OCc2ccccc2)c1)[C@@H](O)c1ccccc1,fold change (FC),[11],16
same,MIC,Staphylococcus aureus [3],50 µg/mL
same,fold change (FC),[12],4
same,MIC,Staphylococcus aureus [4],100 µg/mL
same,MIC,Staphylococcus aureus [5],100 µg/mL
same,MIC,Staphylococcus aureus [6],> 288 µM
same,fold change (FC),Staphylococcus aureus [13],2
same,fold change (FC),[14],4
same,fold change (FC),Staphylococcus aureus [15],2
same,MIC,Staphylococcus aureus [7],> 100 µg/mL
same,MIC,Staphylococcus aureus [9],100 µg/mL
same,fold change (FC),[1],2
same,fold change (FC),[16],16
same,inhibition,[2],86.6%
CC[C@H](C)N1C(=O)S/C(=C/c2ccc(-c3cc(C(=O)O)ccc3Cl)o2)C1=O,MIC,Staphylococcus aureus [3],50 µg/mL
same,fold change (FC),[12],8
same,MIC,Staphylococcus aureus [4],50 µg/mL
same,MIC,Staphylococcus aureus [5],25 µg/mL
same,MIC,Staphylococcus aureus [6],123 µM
same,fold change (FC),Staphylococcus aureus [13],2
same,fold change (FC),[14],32
same,fold change (FC),Staphylococcus aureus [15],2
same,MIC,Staphylococcus aureus [7],50 µg/mL
same,MIC,Staphylococcus aureus [9],50 µg/mL
same,fold change (FC),[1],2
same,fold change (FC),[16],32
same,inhibition,[2],81%
CC[C@H]1CCc2nc(SCc3ccc(C(=O)O)cc3)c(C#N)c(C(F)(F)F)c2C1,MIC,Staphylococcus aureus [3],6.25 µg/mL
same,fold change (FC),[17],2
same,MIC,Staphylococcus aureus [4],6.25 µg/mL
same,MIC,Staphylococcus aureus [5],12.5 µg/mL
same,MIC,Staphylococcus aureus [6],15 µM
same,fold change (FC),[18],16
same,fold change (FC),Staphylococcus aureus [13],2
same,fold change (FC),Staphylococcus aureus [15],2
same,MIC,Staphylococcus aureus [7],6.25 µg/mL
same,MIC,Staphylococcus aureus [9],6.25 µg/mL
same,fold change (FC),[1],2
same,inhibition,[2],71.7%
CN1CC[C@H](c2ccc(F)cc2)[C@@H](COc2ccc3c(c2)OCO3)C1,inhibition,[2],85%
OC(CNCc1cccc(OCc2ccccc2)c1)c1ccccc1 (stereo unspecified),fold change (FC),[1],4
same,inhibition,[2],88.4%
Cc1cc(C)cc(/N=C2\S/C(=C\c3ccc(C(=O)O)cc3)C(=O)N2c2cc(C)cc(C)c2)c1,inhibition,[2],55%
CCOC(=O)c1cn(C2CC2)c2cc(N3CCC4=C(C3)/C(=N/O)C(C)CS4)c(N)cc2c1=O (stereo unspecified),inhibition,[2],91.2%
COc1cc2c(=O)cc(-c3ccc(O)cc3)n(C)c2cc1OC,inhibition,[2],0%
CCOC(=O)CCSc1nc2c(c(C(F)(F)F)c1C#N)CC(C(C)(C)C)CC2 (stereo unspecified),inhibition,[2],25.2%
Fc1ccc(C2=Nc3ccccc3SC2)cc1,inhibition,[2],0%
C[C@H](O)c1cccc(NC(=O)CC(c2ccccc2)c2ccccc2)c1,inhibition,[2],31.4%
Cn1c(-c2ccc(OCCN3CCCCC3)cc2)cc(=O)c2ccccc21,inhibition,[2],19.8%
CCCOc1ccc(-c2cc(=O)c3ccccc3n2C)cc1,inhibition,[2],3.9%
Cc1ccc(S(=O)(=O)Nc2ccc3c(c2)ncn3-c2ccccc2)cc1,inhibition,[2],0%
CCC(C)N1C(=O)S/C(=C\c2ccc(N3CCCC3)o2)C1=O (stereo unspecified),inhibition,[2],0%
CCOC(=O)c1cn(C2CC2)c2c(C)c(N3CCC4=C(C3)/C(=N/O)CCS4)c(N)cc2c1=O,inhibition,[2],36.2%
COc1ccc(/C=C/C(=O)NCCc2c[nH]c3ccccc23)cc1OC,inhibition,[2],84%
OCCN1CCN(CC/C=C2/c3ccccc3Sc3ccc(C(F)(F)F)cc32)CC1,inhibition,[2],82%
O=C(CSc1nnc(CNc2ccc(F)cc2)o1)N1c2ccccc2Sc2ccccc21,inhibition,[2],11.5%
CC(C)N1C(=O)S/C(=C/c2cc(Br)ccc2OCc2ccc(C(=O)O)cc2)C1=O,inhibition,[2],3.1%
Cc1c(NS(=O)(=O)c2ccc(F)cc2)c(=O)n(-c2ccccc2)n1C,inhibition,[2],3.2%
COc1ccccc1CNCc1cccc(C(F)(F)F)c1,inhibition,[2],30%
Cc1ccc(S(=O)(=O)Nc2ccc3c(c2)nc(C)n3Cc2ccccc2)cc1,inhibition,[2],30.6%

# Reference: ChEMBL document CHEMBL1649083, “Discovery of novel inhibitors of the NorA multidrug transporter of Staphylococcus aureus” (2011)
